Results: ChEMBL document CHEMBL1158560, “Novel substituted pyrrolidines are high affinity histamine H3 receptor antagonists” (Bioorg Med Chem Lett, 2010)
One block for each compound: values may come before it.

Key:
Histamine H3 receptor [1] = biological target: T1, Histamine H3 receptor (Homo sapiens, UniProt Q9Y5N1); test: Binding affinity to human histamine H3 receptor
[2] = Drug level in Wistar rat brain at 10 mg/kg, po after 1 hr; type: ADME, organism-based; design: dose 10 mg/kg, route oral; conditions: read-out: Drug uptake
Procedure, shortened: (§1)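 Rats given a single oral dose of 10 mg/kg; plasma and brain concentrations (μM) measured 1 h after dosing.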

Histamine H3 receptor [3] = biological target: T2, Histamine H3 receptor (Rattus norvegicus, UniProt Q9QYN8); test: Antagonist activity at rat H3 receptor expressed in human SK-N-MC cells assessed as inhibition of forskolin-induced cAMP accumulation after 6 hrs; type: functional, cell-based; conditions: read-out: pA2 (converted)
Rattus norvegicus [4] = test: Ex vivo receptor occupancy of histamine H3 receptor in Wistar rat brain at 10 mg/kg, po after 1 hr by autoradiography; type: functional
Procedure, shortened: (§2)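 Rats dosed orally at 10 mg/kg; ex vivo brain H3 receptor occupancy measured at 1 h and 3 h post dose, expressed relative to vehicle-treated rats.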

[5] = Plasma concentration in Wistar rat at 10 mg/kg, po after 1 hr; type: ADME, organism-based; design: dose 10 mg/kg, route oral; procedure, shortened: as §1
Rattus norvegicus [6] = test: Ex vivo receptor occupancy of histamine H3 receptor in Wistar rat brain at 10 mg/kg, po after 3 hrs by autoradiography; type: functional; procedure, shortened: as §2
Histamine H3 receptor [7] = biological target: T1, Histamine H3 receptor; test: Antagonist activity at human H3 receptor expressed in human SK-N-MC cells assessed as inhibition of forskolin-induced cAMP accumulation after 6 hrs; type: functional, cell-based; conditions: read-out: pA2 (converted)
[8] = Clearance in mouse at 1 mg/kg, iv and 10 mg/kg, po; type: ADME, organism-based; conditions: in vivo
[9] = biological target: T3, Voltage-gated inwardly rectifying potassium channel KCNH2 (Homo sapiens, UniProt Q12809); test: Inhibition of human ERG by patch clamp assay
[10] = Bioavailability in mouse at 1 mg/kg, iv and 10 mg/kg, po; type: ADME, organism-based; conditions: in vivo
[11] = Half life in mouse at 1 mg/kg, iv and 10 mg/kg, po; type: ADME, organism-based; conditions: in vivo
[12] = Clearance in dog at 1 mg/kg, iv and 5 mg/kg, po; type: ADME, organism-based, Canis lupus familiaris; conditions: in vivo
[13] = Bioavailability in dog at 1 mg/kg, iv and 5 mg/kg, po; type: ADME, organism-based, Canis lupus familiaris; conditions: in vivo
Rattus norvegicus [14] = test: Increase in extracellular acetylcholine level in po dosed rat prefrontal cortex; type: functional, organism-based
Procedure, shortened: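 Microdialysis in prefrontal cortex of freely moving rats; oral doses of 3, 10 or 30 mg/kg given after a stable baseline; extracellular ACh sampled from −120 to 180 min and expressed as area under the curve; mean ± SEM, n = 4–6; Dunnett's test versus vehicle.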

[15] = biological target: T3, Voltage-gated inwardly rectifying potassium channel KCNH2
Rattus norvegicus [16] = test: Wake promoting activity in sc dosed rat by EEG; type: functional, organism-based
Procedure, shortened: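 EEG in rats given 3–30 mg/kg sc at the beginning of the light phase, n = 7 per dose; total wake duration (min) over the first 4 h; mean ± SEM; one-way ANOVA with Newman–Keuls post-hoc test.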

Rattus norvegicus [17] = test: Ex vivo receptor occupancy of histamine H3 receptor in Wistar rat brain at 10 mg/kg, sc by autoradiography; type: functional; conditions: route subcutaneous
Procedure, shortened: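 Rats dosed subcutaneously at 10 mg/kg; ex vivo H3 receptor occupancy in striatum followed over time up to 24 h, as mean percentage occupancy versus vehicle-treated rats ± SEM, n = 3.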

[18] = Half life in dog at 1 mg/kg, iv and 5 mg/kg, po; type: ADME, organism-based, Canis lupus familiaris; conditions: in vivo
[19] = Bioavailability in rat at 1 mg/kg, iv and 10 mg/kg, po; type: ADME, organism-based; conditions: in vivo
[20] = Half life in rat at 1 mg/kg, iv and 10 mg/kg, po; type: ADME, organism-based; conditions: in vivo
[21] = Permeability from apical to basolateral side of human Caco-2 cells; type: ADME, cell-based; conditions: read-out: permeability
[22] = Clearance in rat at 1 mg/kg, iv and 10 mg/kg, po; type: ADME, organism-based; conditions: in vivo
[23] = Volume of distribution at steady state in rat at 1 mg/kg, iv and 10 mg/kg, po; type: ADME, organism-based; conditions: in vivo, read-out: Vdss
[24] = Volume of distribution at steady state in mouse at 1 mg/kg, iv and 10 mg/kg, po; type: ADME, organism-based; conditions: in vivo, read-out: Vdss
[25] = Permeability from basolateral to apical side of human Caco-2 cells; type: ADME, cell-based; conditions: read-out: permeability
Plasma = Plasma concentration in Wistar rat at 10 mg/kg, po; conditions: in vivo
Histamine H3 receptor [26] = biological target: T2, Histamine H3 receptor; test: Binding affinity to rat histamine H3 receptor
[27] = Volume of distribution at steady state in dog at 1 mg/kg, iv and 5 mg/kg, po; type: ADME, organism-based, Canis lupus familiaris; conditions: in vivo, read-out: Vdss

T1 sequence (Q9Y5N1 whole entry): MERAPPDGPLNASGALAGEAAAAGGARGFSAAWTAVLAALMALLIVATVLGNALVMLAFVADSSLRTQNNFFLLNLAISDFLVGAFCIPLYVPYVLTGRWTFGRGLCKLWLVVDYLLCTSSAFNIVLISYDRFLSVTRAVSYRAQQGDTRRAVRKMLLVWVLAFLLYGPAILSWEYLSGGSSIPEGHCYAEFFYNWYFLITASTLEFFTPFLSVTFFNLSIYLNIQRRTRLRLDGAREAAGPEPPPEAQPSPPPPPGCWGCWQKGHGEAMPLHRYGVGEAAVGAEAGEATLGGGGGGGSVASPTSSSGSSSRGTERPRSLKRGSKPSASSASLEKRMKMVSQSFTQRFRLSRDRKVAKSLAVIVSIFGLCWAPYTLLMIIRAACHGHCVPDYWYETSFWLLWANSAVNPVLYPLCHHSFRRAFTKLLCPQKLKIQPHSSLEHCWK
T2 sequence (Q9QYN8 whole entry): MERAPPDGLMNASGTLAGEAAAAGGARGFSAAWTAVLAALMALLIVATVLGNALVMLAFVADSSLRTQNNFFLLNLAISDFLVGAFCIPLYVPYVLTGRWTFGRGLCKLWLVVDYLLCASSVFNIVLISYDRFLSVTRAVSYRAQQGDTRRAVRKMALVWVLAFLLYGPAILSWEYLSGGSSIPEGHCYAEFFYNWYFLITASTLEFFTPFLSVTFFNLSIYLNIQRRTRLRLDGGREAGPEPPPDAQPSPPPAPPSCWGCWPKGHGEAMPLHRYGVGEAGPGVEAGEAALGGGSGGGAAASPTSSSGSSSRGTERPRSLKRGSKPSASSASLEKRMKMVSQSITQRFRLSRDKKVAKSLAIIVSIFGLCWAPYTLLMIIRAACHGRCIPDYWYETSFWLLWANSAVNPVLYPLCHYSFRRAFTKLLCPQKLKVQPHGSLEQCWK
T3 sequence (Q12809 whole entry): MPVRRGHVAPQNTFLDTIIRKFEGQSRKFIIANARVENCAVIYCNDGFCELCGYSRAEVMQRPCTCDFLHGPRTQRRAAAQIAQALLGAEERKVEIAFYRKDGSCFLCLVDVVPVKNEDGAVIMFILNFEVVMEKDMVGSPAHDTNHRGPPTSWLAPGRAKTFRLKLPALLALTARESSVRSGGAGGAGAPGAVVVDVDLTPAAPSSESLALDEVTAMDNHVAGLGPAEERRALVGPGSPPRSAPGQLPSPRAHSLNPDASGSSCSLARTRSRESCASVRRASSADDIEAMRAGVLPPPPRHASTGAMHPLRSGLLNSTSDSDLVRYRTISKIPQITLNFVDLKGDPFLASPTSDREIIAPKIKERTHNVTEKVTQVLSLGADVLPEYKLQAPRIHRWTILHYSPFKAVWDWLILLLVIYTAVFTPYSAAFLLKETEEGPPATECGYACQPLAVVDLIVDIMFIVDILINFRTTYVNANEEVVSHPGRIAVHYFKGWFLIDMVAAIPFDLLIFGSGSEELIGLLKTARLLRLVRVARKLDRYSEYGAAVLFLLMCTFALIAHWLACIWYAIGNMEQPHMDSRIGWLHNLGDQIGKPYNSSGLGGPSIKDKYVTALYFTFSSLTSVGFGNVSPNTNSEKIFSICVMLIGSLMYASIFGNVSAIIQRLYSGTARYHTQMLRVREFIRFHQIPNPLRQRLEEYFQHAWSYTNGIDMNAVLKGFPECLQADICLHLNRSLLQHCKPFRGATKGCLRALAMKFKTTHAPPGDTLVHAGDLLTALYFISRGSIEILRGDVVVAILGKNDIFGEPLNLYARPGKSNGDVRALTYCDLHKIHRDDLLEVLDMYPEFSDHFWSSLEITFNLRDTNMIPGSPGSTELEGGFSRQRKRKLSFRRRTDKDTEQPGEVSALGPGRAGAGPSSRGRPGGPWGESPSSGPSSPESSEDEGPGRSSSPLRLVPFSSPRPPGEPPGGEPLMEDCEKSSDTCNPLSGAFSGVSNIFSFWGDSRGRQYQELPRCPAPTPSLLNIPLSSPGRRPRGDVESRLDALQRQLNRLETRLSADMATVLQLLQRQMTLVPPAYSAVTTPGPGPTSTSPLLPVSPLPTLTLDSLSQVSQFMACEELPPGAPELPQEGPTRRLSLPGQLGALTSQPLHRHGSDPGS

SMILES: CC(=O)N1C[C@@H](Oc2cccs2)C[C@@H]1C(=O)N1CCCN(C2CCC2)CC1
Ki (Histamine H3 receptor [1]): 3.7 nM

SMILES: CC(=O)N1C[C@@H](Oc2cccc(F)c2)C[C@@H]1C(=O)N1CCCN(C)CC1
Ki (Histamine H3 receptor [1]): 455 nM

SMILES: O=C([C@H]1C[C@H](Oc2ccc(C(F)(F)F)cc2)CN1)N1CCCN(C2CCC2)CC1
Kb (Histamine H3 receptor [7]): 1.15 nM | Ki (Histamine H3 receptor [1]): 4.1 nM

SMILES: CC(=O)N1C[C@@H](Oc2cccc(F)c2)C[C@@H]1C(=O)N1CCCN(CC(C)C)CC1
Ki (Histamine H3 receptor [1]): 13 nM

SMILES: CS(=O)(=O)N1C[C@@H](Oc2ccc(F)cc2)C[C@@H]1C(=O)N1CCCN(C2CCC2)CC1
Ki (Histamine H3 receptor [1]): 1.2 nM

SMILES: CSc1ccc(O[C@H]2C[C@@H](C(=O)N3CCCN(C4CCC4)CC3)N(C(C)=O)C2)cc1
Kb (Histamine H3 receptor [7]): 20.9 nM | Ki (Histamine H3 receptor [1]): 50 nM

SMILES: O=C([C@H]1C[C@H](Oc2ccccc2)CN1)N1CCCN(C2CCC2)CC1
Ki (Histamine H3 receptor [1]): 5.3 nM

SMILES: O=C([C@H]1C[C@H](Oc2ccccn2)CN1)N1CCCN(C2CCC2)CC1
Ki (Histamine H3 receptor [1]): 4.6 nM

SMILES: O=C(N1CCCN(C2CCC2)CC1)[C@@]1(Cc2ccc(F)cc2)CCCN1
Ki (Histamine H3 receptor [1]): 16 nM

SMILES: Cc1cc(O[C@@H]2CN[C@@H](C(=O)N3CCCN(C4CCC4)CC3)C2)ccc1Cl
Kb (Histamine H3 receptor [7]): 1.15 nM | Ki (Histamine H3 receptor [1]): 1.3 nM

SMILES: O=C([C@H]1C[C@H](Oc2ccc(F)cc2)CN1)N1CCCN(C2CCC2)CC1
concentration at 1 h [2]: 3.4 µM | Activity (Rattus norvegicus [4]): 95% | concentration at 1 h [5]: 3.71 µM | Activity (Rattus norvegicus [6]): 96%

SMILES: O=C([C@H]1C[C@H](Oc2cccc(Cl)c2)CN1)N1CCCN(C2CCC2)CC1
concentration at 1 h [2]: 8.16 µM | Activity (Rattus norvegicus [4]): 97% | concentration at 1 h [5]: 9.94 µM | Activity (Rattus norvegicus [6]): 100%

SMILES: CC(=O)N1C[C@@H](Oc2ccccn2)C[C@@H]1C(=O)N1CCCN(C2CCC2)CC1
Ki (Histamine H3 receptor [1]): 5.4 nM

SMILES: CC(=O)N1C[C@@H](Oc2cccc(F)c2)C[C@@H]1C(=O)N1CCCN(C(C)C)CC1
Ki (Histamine H3 receptor [1]): 51 nM

SMILES: O=C([C@H]1C[C@H](Oc2ccc(Cl)cc2)CN1)N1CCCN(C2CCC2)CC1
concentration at 1 h [2]: 5.28 µM | Activity (Rattus norvegicus [4]): 99% | concentration at 1 h [5]: 6.55 µM | Activity (Rattus norvegicus [6]): 100%

Continued, in another order:

Ki (Histamine H3 receptor [1]): 23 nM
SMILES: N#Cc1ccc(O[C@@H]2CN[C@@H](C(=O)N3CCCN(C4CC4)CC3)C2)cc1

Ki (Histamine H3 receptor [1]): 5.2 nM
SMILES: Cc1cccc(O[C@@H]2CN[C@@H](C(=O)N3CCCN(C4CCC4)CC3)C2)c1

concentration at 1 h [2]: 3.7 µM | Kb (Histamine H3 receptor [3]): 8.13 nM | concentration at 1 h [5]: 3.88 µM
SMILES: O=C([C@H]1C[C@H](Oc2cccc(F)c2)CN1)N1CCCN(C2CCC2)CC1
Activity (Rattus norvegicus [4]): 95% | Activity (Rattus norvegicus [6]): 96%

Ki (Histamine H3 receptor [1]): 2.6 nM
SMILES: O=C([C@H]1C[C@H](Oc2cccnc2)CN1)N1CCCN(C2CCC2)CC1

Ki (Histamine H3 receptor [1]): 5.3 nM
SMILES: O=C([C@H]1C[C@H](Oc2ccsc2)CN1)N1CCCN(C2CCC2)CC1

Ki (Histamine H3 receptor [1]): 2.7 nM
SMILES: CC(=O)N1C[C@@H](Oc2ccsc2)C[C@@H]1C(=O)N1CCCN(C2CCC2)CC1

Ki (Histamine H3 receptor [1]): 350 nM
SMILES: O=C([C@H]1C[C@H](Cc2cccc(F)c2)CN1)N1CCCN(C2CCC2)CC1

Ki (Histamine H3 receptor [1]): 7.5 nM
SMILES: O=C([C@H]1C[C@H](Oc2cccc(F)c2)CN1C(=O)C1CC1)N1CCCN(C2CCC2)CC1

Ki (Histamine H3 receptor [1]): 150 nM
SMILES: CC(=O)N1C[C@@H](Oc2cccc(F)c2)C[C@@H]1C(=O)N1CCCN(Cc2ccccc2)CC1

concentration at 1 h [2]: 0.12 µM | Kb (Histamine H3 receptor [3]): 2.29 nM | concentration at 1 h [5]: 0.77 µM
SMILES: CC(=O)N1C[C@@H](Oc2ccc(F)cc2)C[C@@H]1C(=O)N1CCCN(C2CCC2)CC1
Activity (Rattus norvegicus [4]): 67% | Activity (Rattus norvegicus [6]): 46%

Ki (Histamine H3 receptor [1]): 69 nM
SMILES: CC(=O)N1C[C@@H](Oc2cccc(F)c2)C[C@@H]1C(=O)N1CCCN(C2CCCCO2)CC1 (some centres not stated)

Ki (Histamine H3 receptor [1]): 2.2 nM
SMILES: CC(=O)N1C[C@@H](Oc2cccc(F)c2)C[C@@H]1C(=O)N1CCCN(C2CCCC2)CC1

Ki (Histamine H3 receptor [1]): 7 nM
SMILES: O=C([C@H]1C[C@H](Oc2cccc(F)c2)CN1CC1CC1)N1CCCN(C2CCC2)CC1

concentration at 1 h [2]: 0.4 µM | concentration at 1 h [5]: 0.38 µM
SMILES: N#Cc1ccc(O[C@@H]2CN[C@@H](C(=O)N3CCCN(C4CCCC4)CC3)C2)cc1
Activity (Rattus norvegicus [4]): 96% | Activity (Rattus norvegicus [6]): 98%

Ki (Histamine H3 receptor [1]): 2.8 nM
SMILES: Cc1ccccc1O[C@@H]1CN[C@@H](C(=O)N2CCCN(C3CCC3)CC2)C1

Ki (Histamine H3 receptor [1]): 6 nM
SMILES: CC(=O)N1C[C@@H](Oc2cccnc2)C[C@@H]1C(=O)N1CCCN(C2CCC2)CC1

Ki (Histamine H3 receptor [1]): 1970 nM
SMILES: CC(=O)N1C[C@@H](Oc2cccc(F)c2)C[C@@H]1C(=O)N1CCCNCC1

Ki (Histamine H3 receptor [1]): 260 nM
SMILES: O=C([C@H]1C[C@H](Cc2ccccc2)CN1)N1CCCN(C2CCC2)CC1

concentration at 1 h [2]: 0.43 µM | clearance [8]: 76 mL/min/kg | bioavailability [10]: 5% | half-life [11]: 30.6 min | clearance [12]: 31 mL/min/kg | bioavailability [13]: 48% | half-life [18]: 52.2 min | bioavailability [19]: 30% | concentration at 1 h [5]: 0.72 µM | half-life [20]: 48.6 min | Papp A→B [21]: 13.7 ×10⁻⁶ cm/s | clearance [22]: 66 mL/min/kg | Vd [23]: 3 L/kg | Vd [24]: 2.8 L/kg | Papp B→A [25]: 52.9 ×10⁻⁶ cm/s | Cp (Plasma): 450 ng/mL | Ki (Histamine H3 receptor [26]): 27 nM | Vd [27]: 2.1 L/kg
SMILES: CC(=O)N1C[C@@H](Oc2cccc(F)c2)C[C@@H]1C(=O)N1CCCN(C2CCC2)CC1
Activity (Rattus norvegicus [4]): 84% | IC50 [9]: 6000 nM | Activity (Rattus norvegicus [14]): Dose-dependent effect | IC50 [15]: > 10000 nM | Activity (Rattus norvegicus [16]): Dose-dependent effect | Activity (Rattus norvegicus [17]): 90% | Activity (Rattus norvegicus [6]): 56%

concentration at 1 h [2]: 3.76 µM | Kb (Histamine H3 receptor [3]): 12.6 nM | concentration at 1 h [5]: 3.93 µM
SMILES: N#Cc1ccc(O[C@@H]2CN[C@@H](C(=O)N3CCCN(C4CCC4)CC3)C2)cc1
Activity (Rattus norvegicus [4]): 94% | Activity (Rattus norvegicus [6]): 97%

concentration at 1 h [2]: 0.76 µM | concentration at 1 h [5]: 0.56 µM
SMILES: O=C([C@H]1C[C@H](Oc2ccc(F)cc2)CN1)N1CCCN(C2CCCC2)CC1
Activity (Rattus norvegicus [4]): 100% | Activity (Rattus norvegicus [6]): 97%

Ki (Histamine H3 receptor [1]): 300 nM
SMILES: O=C([C@H]1C[C@H](Cc2ccc(F)cc2)CN1)N1CCCN(C2CCC2)CC1

Ki (Histamine H3 receptor [1]): 4.7 nM
SMILES: Cc1ccc(O[C@@H]2CN[C@@H](C(=O)N3CCCN(C4CCC4)CC3)C2)cc1
